Results as given in ChEMBL document CHEMBL4715736, “Identification of anticancer agents based on the thieno[2,3-b]pyridine and 1H-pyrazole molecular scaffolds” (2016).

Each compound was assayed on NCI-H322M (assay: Growth inhibition of human NCI-H322M cells assessed as cell growth at 0.01 uM incubated for 48 hrs by sulforhodamine B assay relative to control). Conditions: read-out: Activity.
Format: functional

**Q.** For `CCc1cccc(C)c1NC(=O)c1sc2nc3c(cc2c1N)C(=O)CCC3`, which growth at 0.01 µM is on record?
**A.** 91%

The compounds below were run on NCI-H460 (assay: Growth inhibition of human NCI-H460 cells assessed as cell growth at 0.01 uM incubated for 48 hrs by sulforhodamine B assay relative to control). Conditions: read-out: Activity.
Format: functional

**Q.** Which growth at 0.01 µM does the source give for `CCc1cccc(C)c1NC(=O)c1sc2nc3c(cc2c1N)C(=O)CCC3` here?
**A.** 101%

What follows are compounds tested on SW-620 (assay: Growth inhibition of human SW-620 cells assessed as cell growth at 0.01 uM incubated for 48 hrs by sulforhodamine B assay relative to control). Conditions: read-out: Activity.
Format: functional

**Q.** With `CCc1cccc(C)c1NC(=O)c1sc2nc3c(cc2c1N)C(=O)CCC3` as the compound, how does the growth at 0.01 µM read?
**A.** 97%

The compounds below were run on SNB-19 (assay: Growth inhibition of human SNB-19 cells assessed as cell growth at 0.01 uM incubated for 48 hrs by sulforhodamine B assay relative to control). Conditions: read-out: Activity.
Format: functional

**Q.** `CCc1cccc(C)c1NC(=O)c1sc2nc3c(cc2c1N)C(=O)CCC3` was tested. Which growth at 0.01 µM did it give?
**A.** 96%

What follows are compounds tested on LOX IMVI (assay: Growth inhibition of human LOX IMVI cells assessed as cell growth at 0.01 uM incubated for 48 hrs by sulforhodamine B assay relative to control). Conditions: read-out: Activity.
Format: functional

**Q.** For `CCc1cccc(C)c1NC(=O)c1sc2nc3c(cc2c1N)C(=O)CCC3`, which growth at 0.01 µM is on record?
**A.** 95%

What follows are compounds tested on OVCAR-5 (assay: Growth inhibition of human OVCAR-5 cells assessed as cell growth at 0.01 uM incubated for 48 hrs by sulforhodamine B assay relative to control). Conditions: read-out: Activity.
Format: functional

**Q.** Which growth at 0.01 µM does the source give for `CCc1cccc(C)c1NC(=O)c1sc2nc3c(cc2c1N)C(=O)CCC3` here?
**A.** 87%

The compounds below were run on 786-0 (assay: Growth inhibition of human 786-0 cells assessed as cell growth at 0.01 uM incubated for 48 hrs by sulforhodamine B assay relative to control). Conditions: read-out: Activity.
Format: functional
Procedure, shortened: (§1)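 NCI Developmental Therapeutics Program NCI60 panel. Compounds that were active in the 10 µM one-dose screen went on to dose–response testing. Growth at each concentration is expressed relative to untreated control (100%). GI50 (concentration giving 50% of maximal inhibition of proliferation) and TGI (concentration giving total growth inhibition) were derived from the curves.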

**Q.** Which growth at 0.01 µM does the source give for `CCc1cccc(C)c1NC(=O)c1sc2nc3c(cc2c1N)C(=O)CCC3` here?
**A.** 86%

Each compound was assayed on CAKI-1 (assay: Growth inhibition of human CAKI-1 cells assessed as cell growth at 0.01 uM incubated for 48 hrs by sulforhodamine B assay relative to control). Conditions: read-out: Activity.
Format: functional
Procedure, shortened: as §1

**Q.** With `CCc1cccc(C)c1NC(=O)c1sc2nc3c(cc2c1N)C(=O)CCC3` as the compound, how does the growth at 0.01 µM read?
**A.** 89%

The compounds below were run on SF-268 (assay: Growth inhibition of human SF-268 cells assessed as cell growth at 0.1 uM incubated for 48 hrs by sulforhodamine B assay relative to control). Conditions: read-out: Activity.
Format: functional

**Q.** With `CCc1cccc(C)c1NC(=O)c1sc2nc3c(cc2c1N)C(=O)CCC3` as the compound, how does the growth at 0.1 µM read?
**A.** 96%

The compounds below were run on SF-539 (assay: Growth inhibition of human SF-539 cells assessed as cell growth at 0.1 uM incubated for 48 hrs by sulforhodamine B assay relative to control). Conditions: read-out: Activity.
Format: functional

**Q.** With `CCc1cccc(C)c1NC(=O)c1sc2nc3c(cc2c1N)C(=O)CCC3` as the compound, how does the growth at 0.1 µM read?
**A.** 89%

The compounds below were run on Malme-3M (assay: Growth inhibition of human Malme-3M cells assessed as cell growth at 0.1 uM incubated for 48 hrs by sulforhodamine B assay relative to control). Conditions: read-out: Activity.
Format: functional

**Q.** For `CCc1cccc(C)c1NC(=O)c1sc2nc3c(cc2c1N)C(=O)CCC3`, which growth at 0.1 µM is on record?
**A.** 86%

Each compound was assayed on M14 (assay: Growth inhibition of human M14 cells assessed as cell growth at 0.1 uM incubated for 48 hrs by sulforhodamine B assay relative to control). Conditions: read-out: Activity.
Format: functional

**Q.** Which growth at 0.1 µM does the source give for `CCc1cccc(C)c1NC(=O)c1sc2nc3c(cc2c1N)C(=O)CCC3` here?
**A.** 92%

These compounds were tested on UACC-62 (assay: Growth inhibition of human UACC-62 cells assessed as cell growth at 0.1 uM incubated for 48 hrs by sulforhodamine B assay relative to control). Conditions: read-out: Activity.
Format: functional

**Q.** `CCc1cccc(C)c1NC(=O)c1sc2nc3c(cc2c1N)C(=O)CCC3` was tested. Which growth at 0.1 µM did it give?
**A.** 88%

What follows are compounds tested on NCI/ADR-RES (assay: Growth inhibition of human NCI/ADR-RES cells assessed as cell growth at 0.1 uM incubated for 48 hrs by sulforhodamine B assay relative to control). Conditions: read-out: Activity.
Format: functional

**Q.** With `CCc1cccc(C)c1NC(=O)c1sc2nc3c(cc2c1N)C(=O)CCC3` as the compound, how does the growth at 0.1 µM read?
**A.** 99%

These compounds were tested on 786-0 (assay: Growth inhibition of human 786-0 cells assessed as cell growth at 0.1 uM incubated for 48 hrs by sulforhodamine B assay relative to control). Conditions: read-out: Activity.
Format: functional
Procedure, shortened: as §1

**Q.** Which growth at 0.1 µM does the source give for `CCc1cccc(C)c1NC(=O)c1sc2nc3c(cc2c1N)C(=O)CCC3` here?
**A.** 89%

These compounds were tested on CAKI-1 (assay: Growth inhibition of human CAKI-1 cells assessed as cell growth at 0.1 uM incubated for 48 hrs by sulforhodamine B assay relative to control). Conditions: read-out: Activity.
Format: functional
Procedure, shortened: as §1

**Q.** With `CCc1cccc(C)c1NC(=O)c1sc2nc3c(cc2c1N)C(=O)CCC3` as the compound, how does the growth at 0.1 µM read?
**A.** 91%

The compounds below were run on DU-145 (assay: Growth inhibition of human DU-145 cells assessed as cell growth at 0.1 uM incubated for 48 hrs by sulforhodamine B assay relative to control). Conditions: read-out: Activity.
Format: functional
Procedure, shortened: as §1

**Q.** Which growth at 0.1 µM does the source give for `CCc1cccc(C)c1NC(=O)c1sc2nc3c(cc2c1N)C(=O)CCC3` here?
**A.** 102%

What follows are compounds tested on K562 (assay: Growth inhibition of human K562 cells assessed as cell growth at 1 uM incubated for 48 hrs by sulforhodamine B assay relative to control). Conditions: read-out: Activity.
Format: functional

**Q.** Which growth at 1 µM does the source give for `CCc1cccc(C)c1NC(=O)c1sc2nc3c(cc2c1N)C(=O)CCC3` here?
**A.** 16%

Each compound was assayed on NCI-H226 (assay: Growth inhibition of human NCI-H226 cells assessed as cell growth at 1 uM incubated for 48 hrs by sulforhodamine B assay relative to control). Conditions: read-out: Activity.
Format: functional

**Q.** `CCc1cccc(C)c1NC(=O)c1sc2nc3c(cc2c1N)C(=O)CCC3` was tested. Which growth at 1 µM did it give?
**A.** 67%

The compounds below were run on U-251 (assay: Growth inhibition of human U-251 cells assessed as cell growth at 1 uM incubated for 48 hrs by sulforhodamine B assay relative to control). Conditions: read-out: Activity.
Format: functional

**Q.** For `CCc1cccc(C)c1NC(=O)c1sc2nc3c(cc2c1N)C(=O)CCC3`, which growth at 1 µM is on record?
**A.** 37%

These compounds were tested on OVCAR-3 (assay: Growth inhibition of human OVCAR-3 cells assessed as cell growth at 1 uM incubated for 48 hrs by sulforhodamine B assay relative to control). Conditions: read-out: Activity.
Format: functional

**Q.** How did the growth at 1 µM turn out when `CCc1cccc(C)c1NC(=O)c1sc2nc3c(cc2c1N)C(=O)CCC3` was run?
**A.** 10%

The compounds below were run on UO-31 (assay: Growth inhibition of human UO-31 cells assessed as cell growth at 1 uM incubated for 48 hrs by sulforhodamine B assay relative to control). Conditions: read-out: Activity.
Format: functional

**Q.** Which growth at 1 µM does the source give for `CCc1cccc(C)c1NC(=O)c1sc2nc3c(cc2c1N)C(=O)CCC3` here?
**A.** 37%

These compounds were tested on Malme-3M (assay: Growth inhibition of human Malme-3M cells assessed as cell growth at 100 uM incubated for 48 hrs by sulforhodamine B assay relative to control). Conditions: read-out: Activity.
Format: functional

**Q.** Which growth at 100 µM does the source give for `CCc1cccc(C)c1NC(=O)c1sc2nc3c(cc2c1N)C(=O)CCC3` here?
**A.** -1%

The compounds below were run on OVCAR-5 (assay: Growth inhibition of human OVCAR-5 cells assessed as cell growth at 100 uM incubated for 48 hrs by sulforhodamine B assay relative to control). Conditions: read-out: Activity.
Format: functional

**Q.** With `CCc1cccc(C)c1NC(=O)c1sc2nc3c(cc2c1N)C(=O)CCC3` as the compound, how does the growth at 100 µM read?
**A.** 30%

The compounds below were run on SN12C (assay: Growth inhibition of human SN12C cells assessed as cell growth at 100 uM incubated for 48 hrs by sulforhodamine B assay relative to control). Conditions: read-out: Activity.
Format: functional

**Q.** For `CCc1cccc(C)c1NC(=O)c1sc2nc3c(cc2c1N)C(=O)CCC3`, which growth at 100 µM is on record?
**A.** -4%

The compounds below were run on HOP-92 (assay: Growth inhibition of human HOP-92 cells incubated for 48 hrs by sulforhodamine B assay). Conditions: not given.
Format: functional
Procedure, shortened: (§2)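 NCI60 panel at the NCI Developmental Therapeutics Program. Only compounds active in the 10 µM screen went to dose-response testing. GI50, the concentration giving 50% of maximal inhibition of proliferation, and TGI, the concentration giving total growth inhibition, were derived from the dose-response curves.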

**Q.** With `CCc1cccc(C)c1NC(=O)c1sc2nc3c(cc2c1N)C(=O)CCC3` as the compound, how does the GI50 read?
**A.** 0.446 µM

**Q.** What about the LC50 (concentration killing 50% of the starting cells) of the same compound?
**A.** > 100 µM

**Q.** And the TGI?
**A.** 70 µM

These compounds were tested on NCI-H460 (assay: Growth inhibition of human NCI-H460 cells incubated for 48 hrs by sulforhodamine B assay). Conditions: not given.
Format: functional
Procedure, shortened: as §2

**Q.** Which GI50 does the source give for `CCc1cccc(C)c1NC(=O)c1sc2nc3c(cc2c1N)C(=O)CCC3` here?
**A.** 0.355 µM

**Q.** What about the LC50 of the same compound?
**A.** > 100 µM

**Q.** And the TGI?
**A.** 12.6 µM

What follows are compounds tested on HCC 2998 (assay: Growth inhibition of human HCC 2998 cells incubated for 48 hrs by sulforhodamine B assay). Conditions: not given.
Format: functional

**Q.** With `CCc1cccc(C)c1NC(=O)c1sc2nc3c(cc2c1N)C(=O)CCC3` as the compound, how does the GI50 read?
**A.** 1.33 µM

**Q.** And the TGI?
**A.** > 100 µM

Same assay, conditions: read-out: LC50 (the source's name)

**Q.** With `CCc1cccc(C)c1NC(=O)c1sc2nc3c(cc2c1N)C(=O)CCC3` as the compound, how does the CC50 read?
**A.** > 100 µM

Each compound was assayed on U-251 (assay: Growth inhibition of human U-251 cells incubated for 48 hrs by sulforhodamine B assay). Conditions: not given.
Format: functional
Procedure, shortened: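 NCI DTP 60-line human tumour panel. Dose-response curves were run only for ligands active in the initial 10 µM screen. GI50 (concentration giving 50% of maximal inhibition of proliferation) and TGI (concentration giving total growth inhibition) were derived from these curves.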

**Q.** Which results are given for `CCc1cccc(C)c1NC(=O)c1sc2nc3c(cc2c1N)C(=O)CCC3`?
**A.** GI50: 0.57 µM; LC50 (concentration killing 50% of cells): > 100 µM; TGI: > 100 µM

These compounds were tested on Malme-3M (assay: Growth inhibition of human Malme-3M cells incubated for 48 hrs by sulforhodamine B assay). Conditions: not given.
Format: functional
Procedure, shortened: as §2

**Q.** With `CCc1cccc(C)c1NC(=O)c1sc2nc3c(cc2c1N)C(=O)CCC3` as the compound, how does the LC50 read?
**A.** > 100 µM

**Q.** And the TGI?
**A.** 97.2 µM

These compounds were tested on M14 (assay: Growth inhibition of human M14 cells incubated for 48 hrs by sulforhodamine B assay). Conditions: not given.
Format: functional
Procedure, shortened: as §2

**Q.** For `CCc1cccc(C)c1NC(=O)c1sc2nc3c(cc2c1N)C(=O)CCC3`, which GI50 is on record?
**A.** 0.367 µM

**Q.** What about the LC50 (concentration killing 50% of cells) of the same compound?
**A.** > 100 µM

**Q.** What about the TGI of the same compound?
**A.** 19.5 µM
